Reference: publication PMC9398548 (European journal of pharmaceutical sciences : official …, 2020)

What was measured:
[1] = system: white blood cells (WBCs); experiment: MTT assay on non-transformed white blood cells; type: cell-based, human; settings: 48 h treatment with 100 μM
How it was run: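 WBCs from a healthy adult volunteer were isolated by HiSep centrifugation at 400 xg for 30 min, followed by repeated RBC lysis and PBS washes. Cells were held at 37 °C under 5% CO2 overnight in 96-well plates. Test compound was applied at 2.5–100 μM for 48 h. After two PBS washes, MTT was added for 4 h at 37 °C; formazan was dissolved in DMSO and absorbance read at 570 nm.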

[2] = system: CEM cells; experiment: Cell cycle analysis by flow cytometry; type: cell-based; settings: IC50 concentration, 24 h
How it was run: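 Cells were seeded in 24-well plates overnight, then given fresh medium and exposed to the test compound for 24 h beside an untreated control. After a PBS wash, cells were fixed in ice-cold 70% ethanol on ice for 2 h, then washed again. They were stained with PI for 15 min at 37 °C and analysed by flow cytometry within 30 min, in triplicate.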

[3] = system: CEM cells; experiment: Apoptosis induction by flow cytometry; type: cell-based; settings: IC50 concentration, 24 h
How it was run: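 CEM cells seeded in 24-well plates and held overnight at 37 °C under CO2. Medium was then replaced, and cells were exposed to the test compound for 24 h; untreated cells served as the negative control. Cells were washed in PBS, pelleted at 500 xg and 4 °C, resuspended in ice-cold binding buffer, and stained with annexin V-FITC plus PI for 15 min on ice in the dark. Analysed by flow cytometry, in triplicate.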

[4] = system: CEM cells; experiment: MTT cytotoxicity assay in CEM cells; type: cell-based; settings: read-out: CEM- IC50, 48 h, Mean±SD, n=3
How it was run: (§1)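 Cells were grown in suspension in RPMI 1640 with 10% FBS and penicillin/streptomycin/amphotericin B at 37 °C under 5% CO2. They were seeded at ~5×10^3 cells/well, kept overnight, then exposed to test compounds diluted in DMSO for 48 h. Cells were pelleted (300 g, 4 °C, 5 min) and washed twice in phosphate buffer. MTT (5 mg/ml stock) was added for 4 h at 37 °C, formazan dissolved in DMSO, and A570 read. Triplicate; IC50 given as mean±SD.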

[5] = system: K562 cells; experiment: MTT cytotoxicity assay in K562 cells; type: cell-based; settings: read-out: K562- IC50; MTT, 48 h, Mean±SD, n=3
How it was run: as §1

[6] = molecular target: T1, GLUT1 (Homo sapiens, UniProt P11166); type: cell-based
T1 sequence (P11166 1-492): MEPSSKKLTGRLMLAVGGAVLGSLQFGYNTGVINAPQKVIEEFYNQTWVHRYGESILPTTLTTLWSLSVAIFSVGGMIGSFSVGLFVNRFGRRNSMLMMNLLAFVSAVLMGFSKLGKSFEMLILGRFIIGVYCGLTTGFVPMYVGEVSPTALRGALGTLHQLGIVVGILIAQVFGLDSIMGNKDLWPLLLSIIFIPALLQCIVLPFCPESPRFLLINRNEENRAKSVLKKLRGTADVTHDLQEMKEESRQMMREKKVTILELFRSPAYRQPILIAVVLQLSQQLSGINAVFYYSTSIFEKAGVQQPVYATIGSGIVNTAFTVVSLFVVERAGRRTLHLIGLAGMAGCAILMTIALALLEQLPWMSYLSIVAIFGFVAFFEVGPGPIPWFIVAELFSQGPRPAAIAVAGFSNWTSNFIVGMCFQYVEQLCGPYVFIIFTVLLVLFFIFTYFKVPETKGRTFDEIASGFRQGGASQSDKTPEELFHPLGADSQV
How it was run: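 VW4000fgy1 hxt0 yeast carrying human GLUT1 were grown at 30 °C: first in SC-uracil/2% maltose for 2–3 days, then 1–2 days in SC-uracil/2% glucose from OD600 ~0.5. Cells were resuspended in PBS pH 7.4 at OD600 ~10 and given 5 mM C14-glucose for 10 min. Uptake was quenched with ice-cold buffer pH 5.5, filtered, and counted. Controls: 1% DMSO and 200 μM phloretin.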

[7] = molecular target: T2, GLUT4 (Homo sapiens, UniProt P14672); type: cell-based
T2 sequence (P14672 1-509): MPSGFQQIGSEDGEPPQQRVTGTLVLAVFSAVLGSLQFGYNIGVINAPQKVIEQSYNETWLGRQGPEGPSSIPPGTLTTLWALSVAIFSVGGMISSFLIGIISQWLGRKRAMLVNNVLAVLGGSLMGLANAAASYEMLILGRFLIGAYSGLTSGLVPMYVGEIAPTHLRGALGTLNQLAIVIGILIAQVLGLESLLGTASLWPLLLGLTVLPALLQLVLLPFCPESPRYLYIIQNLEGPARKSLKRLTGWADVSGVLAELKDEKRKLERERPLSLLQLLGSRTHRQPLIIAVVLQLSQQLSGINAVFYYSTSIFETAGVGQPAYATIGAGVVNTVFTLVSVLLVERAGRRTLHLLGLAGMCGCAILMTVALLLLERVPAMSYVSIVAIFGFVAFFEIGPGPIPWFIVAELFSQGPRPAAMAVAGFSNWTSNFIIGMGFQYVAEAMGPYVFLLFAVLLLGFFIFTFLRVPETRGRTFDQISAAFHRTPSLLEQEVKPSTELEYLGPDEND
How it was run: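 VW4000fgy1erg4 hxt0 yeast expressing human GLUT4 were cultured at 30 °C, first in SC-uracil/1% maltose and then in SC-uracil/0.2% glucose from OD600 ~0.5. Cells in PBS pH 7.4 (OD600 ~10) were fed 5 mM C14-glucose for 10 min. The reaction was quenched in ice-cold buffer pH 5.5, then filtered and scintillation-counted. Vehicle control was 1% DMSO; 200 μM phloretin served as positive control.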

[8] = system: GLUT5; type: cell-based, human
How it was run: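 Uses hexose-transporter-null VW4000 yeast expressing human GLUT5, cultured at 30 °C and 180 rpm. Cells were grown one day in YEP/2% maltose with G418, then 1–2 days in YEP/2% fructose starting from OD600 ~0.5. Washed cells in PBS pH 7.4 (OD600 ~10) took up 10 mM C14-fructose for 10 min. Uptake was stopped with ice-cold KPi/LiCl quench buffer pH 5.5, then filtered and scintillation-counted. Controls were 1% DMSO and 100 μM MSNBA. Screening was at 100 μM; three independent measurements.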

[9] = primary screen, 100 μM compound

decrease of relative transport activity of GLUT1 [6, 9]: > 50%
IC50 ([6]; read-out: GLUT1 IC50, hxt0 yeast cells expressing GLUT1, 5 mM C14-glucose, 10 minutes): 5.4 ± 1.3 µM
decrease of relative transport activity of GLUT4 [7, 9]: > 50%
IC50 ([7]; read-out: GLUT4 IC50, hxt0 yeast cells expressing GLUT4, 5 mM C14-glucose, 10 minutes): 9.5 ± 2.8 µM
IC50 ([8]; read-out: GLUT5 IC50, hxt0 yeast cells expressing GLUT5, 10 mM C14-fructose, 10 minutes): 34.5 ± 2.4 µM
SMILES: O=C(CN1C(=O)SC(=Cc2ccc(Cl)cc2)C1=O)Nc1ccc(Cl)cc1C(F)(F)F [Compound G5, 2-[5-(4-Chlorobenzylidene)-2,4-dioxothiazolidin-3-yl]-N-(4-chloro-2-trifluromethylphenyl) acetamide]
viable WBC cells [1]: More than 66%
percentage of cells arrested in G0-G1 phase [2]: 52.0%
percentage of cells arrested in the G2-M phase [2]: 22.1%
percentage of cells in early apoptotic phase [3]: 1.30%
percentage of cells in late apoptotic phase [3]: 59.22%
percentage of live cells [3]: 25.58%
percentage of necrotic cell population [3]: 13.90%
IC50 [4]: 13.5 ± 3.88 µM
IC50 [5]: 34.9 ± 1.07 µM
decrease of relative transport activity of GLUT5 [8, 9]: > 50%
